In brackets after ≈: the same amount, converted by molar mass.
Experiments:
Assay type in all cases: functional
Pseudomonas aeruginosa [1] = experiment: Antibacterial activity against Pseudomonas aeruginosa ATCC 27853 at 10 ug/ml; conditions: read-out: IZ
How it was run: (§1)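 Compound-loaded discs were placed on nutrient agar inoculated separately with fresh bacterial strains. Plates were incubated at 37 °C for 24 h with separate solvent and growth controls. Zone of inhibition and MIC were measured. Ciprofloxacin was the reference drug.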

Escherichia coli [2] = experiment: Antibacterial activity against Escherichia coli ATCC 25922; how it was run: as §1
Escherichia coli [3] = experiment: Antibacterial activity against Escherichia coli ATCC 25922 at 10 ug/ml; conditions: read-out: IZ; how it was run: as §1
Talaromyces marneffei [4] = experiment: Antifungal activity against Penicillium marneffei by dilution method
How it was run: (§2)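 Serial dilution method on Sabouraud agar (peptone, D-glucose, agar; pH 5.7) seeded with a saline spore suspension made from a loopful of each strain. Plates were dried for 1 h at incubator temperature. Test solutions in DMSO went into punched wells, with a DMSO control. Incubation was at 37 °C for 3–4 days. Zone of inhibition and MIC were read against ciclopiroxolamine as standard.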

Talaromyces marneffei [5] = experiment: Antifungal activity against Penicillium marneffei at 10 ug/ml; conditions: read-out: IZ; how it was run: as §2
Aspergillus flavus [6] = experiment: Antifungal activity against Aspergillus flavus NCIM 524 at 10 ug/ml; conditions: read-out: IZ; how it was run: as §2
Pseudomonas aeruginosa [7] = experiment: Antibacterial activity against Pseudomonas aeruginosa ATCC 27853; how it was run: as §1
Candida albicans [8] = experiment: Antifungal activity against Candida albicans NCIM 3100 by dilution method; how it was run: as §2
Candida albicans [9] = experiment: Antifungal activity against Candida albicans NCIM 3100 at 10 ug/ml; conditions: read-out: IZ; how it was run: as §2
Aspergillus fumigatus [10] = experiment: Antifungal activity against Aspergillus fumigatus NCIM 902 at 10 ug/ml; conditions: read-out: IZ; how it was run: as §2
Staphylococcus aureus [11] = experiment: Antibacterial activity against Staphylococcus aureus ATCC 25923; how it was run: as §1
Klebsiella pneumoniae [12] = experiment: Antibacterial activity against Klebsiella pneumoniae; how it was run: as §1
Aspergillus fumigatus [13] = experiment: Antifungal activity against Aspergillus fumigatus NCIM 902 by dilution method; how it was run: as §2
Staphylococcus aureus [14] = experiment: Antibacterial activity against Staphylococcus aureus ATCC 25923 at 10 ug/ml by disk diffusion method; conditions: read-out: IZ; how it was run: as §1
Aspergillus flavus [15] = experiment: Antifungal activity against Aspergillus flavus NCIM 524 by dilution method; how it was run: as §2
Klebsiella pneumoniae [16] = experiment: Antibacterial activity against Klebsiella pneumoniae at 10 ug/ml; conditions: read-out: IZ; how it was run: as §1

SMILES | zone of inhibition at 10 µg/mL (Pseudomonas aeruginosa [1]) [mm] | MIC (Escherichia coli [2]) [µg/mL] | zone of inhibition at 10 µg/mL (Escherichia coli [3]) [mm] | MIC (Talaromyces marneffei [4]) [µg/mL] | zone of inhibition at 10 µg/mL (Talaromyces marneffei [5]) [mm] | zone of inhibition at 10 µg/mL (Aspergillus flavus [6]) [mm] | MIC (Pseudomonas aeruginosa [7]) [µg/mL] | MIC (Candida albicans [8]) [µg/mL] | zone of inhibition at 10 µg/mL (Candida albicans [9]) [mm] | zone of inhibition at 10 µg/mL (Aspergillus fumigatus [10]) [mm] | MIC (Staphylococcus aureus [11]) [µg/mL] | MIC (Klebsiella pneumoniae [12]) [µg/mL] | MIC (Aspergillus fumigatus [13]) [µg/mL] | zone of inhibition at 10 µg/mL (Staphylococcus aureus [14]) [mm] | MIC (Aspergillus flavus [15]) [µg/mL] | zone of inhibition at 10 µg/mL (Klebsiella pneumoniae [16]) [mm]
CCOC(=O)C1=C(C)N=c2s/c(=C\c3ccc(F)cc3)c(=O)n2C1c1ccc(SC)cc1 (stereo unspecified) | 10 | 12.5 (≈ 26.7 µM) | 17 | 6 (≈ 12.8 µM) | 20 | 18 | 12.5 (≈ 26.7 µM) | 6 (≈ 12.8 µM) | 19 | 20 | 12.5 (≈ 26.7 µM) | 6 (≈ 12.8 µM) | 6 (≈ 12.8 µM) | 18 | 12.5 (≈ 26.7 µM) | 20
O=C(O)c1cn(C2CC2)c2cc(N3CCNCC3)c(F)cc2c1=O [CIPROFLOXACIN] | 25 | 12.5 (≈ 37.7 µM) | 18 | – | – | – | 6 (≈ 18.1 µM) | – | – | – | 12.5 (≈ 37.7 µM) | 6 (≈ 18.1 µM) | – | 19 | – | 20
CCOC(=O)C1=C(C)N=c2s/c(=C\c3ccc(SC)cc3)c(=O)n2C1c1ccc(SC)cc1 (stereo unspecified) | 13 | 25 (≈ 50.3 µM) | 12 | 12.5 (≈ 25.2 µM) | 12 | 10 | 12.5 (≈ 25.2 µM) | 12.5 (≈ 25.2 µM) | 10 | 12 | 25 (≈ 50.3 µM) | 12.5 (≈ 25.2 µM) | 12.5 (≈ 25.2 µM) | 10 | 25 (≈ 50.3 µM) | 12
CCOC(=O)C1=C(C)N=c2s/c(=C\c3ccc(-c4ccc([N+](=O)[O-])cc4)o3)c(=O)n2C1c1ccc(SC)cc1 (stereo unspecified) | 13 | 25 (≈ 44.5 µM) | 12 | 12.5 (≈ 22.3 µM) | 11 | 12 | 12.5 (≈ 22.3 µM) | 12.5 (≈ 22.3 µM) | 12 | 17 | 25 (≈ 44.5 µM) | 12.5 (≈ 22.3 µM) | 12.5 (≈ 22.3 µM) | 10 | 25 (≈ 44.5 µM) | 11
CCOC(=O)C1=C(C)N=c2s/c(=C\c3ccc4c(c3)OCO4)c(=O)n2C1c1ccc(SC)cc1 (stereo unspecified) | 10 | 25 (≈ 50.5 µM) | 10 | 12.5 (≈ 25.3 µM) | 10 | 12 | 12.5 (≈ 25.3 µM) | 12.5 (≈ 25.3 µM) | 11 | 12 | 25 (≈ 50.5 µM) | 12.5 (≈ 25.3 µM) | 12.5 (≈ 25.3 µM) | 10 | 25 (≈ 50.5 µM) | 10
CCOC(=O)C1=C(C)N=c2s/c(=C\c3ccc(-c4ccc(Cl)cc4Cl)o3)c(=O)n2C1c1ccc(SC)cc1 (stereo unspecified) | 23 | 25 (≈ 42.7 µM) | 11 | 6 (≈ 10.2 µM) | 18 | 18 | 6 (≈ 10.2 µM) | 6 (≈ 10.2 µM) | 20 | 10 | 12.5 (≈ 21.3 µM) | 6 (≈ 10.2 µM) | 12.5 (≈ 21.3 µM) | 19 | 12.5 (≈ 21.3 µM) | 20
CCOC(=O)C1=C(C)N=c2s/c(=C\c3ccc(F)c(Oc4ccccc4)c3)c(=O)n2C1c1ccc(SC)cc1 (stereo unspecified) | 12 | 25 (≈ 44.6 µM) | 10 | 6 (≈ 10.7 µM) | 19 | 18 | 12.5 (≈ 22.3 µM) | 6 (≈ 10.7 µM) | 20 | 12 | 12.5 (≈ 22.3 µM) | 12.5 (≈ 22.3 µM) | 12.5 (≈ 22.3 µM) | 19 | 12.5 (≈ 22.3 µM) | 12
CCOC(=O)C1=C(C)N=c2s/c(=C\c3ccc(-c4ccc(Br)cc4)o3)c(=O)n2C1c1ccc(SC)cc1 (stereo unspecified) | 23 | 12.5 (≈ 21 µM) | 18 | 6 (≈ 10.1 µM) | 20 | 18 | 6 (≈ 10.1 µM) | 6 (≈ 10.1 µM) | 19 | 12 | 12.5 (≈ 21 µM) | 6 (≈ 10.1 µM) | 12.5 (≈ 21 µM) | 18 | 12.5 (≈ 21 µM) | 20
CCOC(=O)C1=C(C)N=c2s/c(=C\c3ccc(Cl)cc3Cl)c(=O)n2C1c1ccc(SC)cc1 (stereo unspecified) | 13 | 25 (≈ 48.1 µM) | 11 | 12.5 (≈ 24.1 µM) | 10 | 10 | 12.5 (≈ 24.1 µM) | 12.5 (≈ 24.1 µM) | 12 | 11 | 12.5 (≈ 24.1 µM) | 12.5 (≈ 24.1 µM) | 12.5 (≈ 24.1 µM) | 18 | 25 (≈ 48.1 µM) | 10
CCOC(=O)C1=C(C)N=c2s/c(=C\c3ccc(-c4ccc(Cl)cc4)o3)c(=O)n2C1c1ccc(SC)cc1 (stereo unspecified) | 10 | 25 (≈ 45.4 µM) | 10 | 12.5 (≈ 22.7 µM) | 11 | 17 | 12.5 (≈ 22.7 µM) | 6 (≈ 10.9 µM) | 19 | 10 | 25 (≈ 45.4 µM) | 12.5 (≈ 22.7 µM) | 12.5 (≈ 22.7 µM) | 12 | 12.5 (≈ 22.7 µM) | 12
CCOC(=O)C1=C(C)N=c2s/c(=C\c3ccc(OC)cc3)c(=O)n2C1c1ccc(SC)cc1 (stereo unspecified) | 24 | 25 (≈ 52 µM) | 10 | 12.5 (≈ 26 µM) | 12 | 17 | 6 (≈ 12.5 µM) | 6 (≈ 12.5 µM) | 20 | 21 | 25 (≈ 52 µM) | 6 (≈ 12.5 µM) | 6 (≈ 12.5 µM) | 12 | 12.5 (≈ 26 µM) | 21
CCOC(=O)C1=C(C)N=c2s/c(=C\c3ccc(O)cc3)c(=O)n2C1c1ccc(SC)cc1 (stereo unspecified) | 15 | 25 (≈ 53.6 µM) | 12 | 12.5 (≈ 26.8 µM) | 12 | 10 | 12.5 (≈ 26.8 µM) | 12.5 (≈ 26.8 µM) | 10 | 10 | 25 (≈ 53.6 µM) | 12.5 (≈ 26.8 µM) | 12.5 (≈ 26.8 µM) | 12 | 25 (≈ 53.6 µM) | 12
CCOC(=O)C1=C(C)N=c2s/c(=C\c3ccc(Cl)cc3)c(=O)n2C1c1ccc(SC)cc1 (stereo unspecified) | 12 | 25 (≈ 51.5 µM) | 10 | 12.5 (≈ 25.8 µM) | 10 | 12 | 12.5 (≈ 25.8 µM) | 12.5 (≈ 25.8 µM) | 11 | 11 | 25 (≈ 51.5 µM) | 12.5 (≈ 25.8 µM) | 12.5 (≈ 25.8 µM) | 10 | 25 (≈ 51.5 µM) | 10
CCOC(=O)C1=C(C)N=c2s/c(=C\c3ccc(O)c(OC)c3)c(=O)n2C1c1ccc(SC)cc1 (stereo unspecified) | 23 | 12.5 (≈ 25.2 µM) | 18 | 6 (≈ 12.1 µM) | 19 | 11 | 6 (≈ 12.1 µM) | 12.5 (≈ 25.2 µM) | 10 | 21 | 12.5 (≈ 25.2 µM) | 12.5 (≈ 25.2 µM) | 6 (≈ 12.1 µM) | 20 | 25 (≈ 50.3 µM) | 18
